From ChEMBL document CHEMBL3259753, “Synthesis, structure-activity relationships and biological evaluation of dehydroandrographolide and andrographolide derivatives as novel anti-hepatitis B virus agents” (Bioorg Med Chem Lett, 2014) come the findings set out here.

The nature of series [1]: Cytotoxicity against human HepG2.2.15 cells by MTT assay. It is filed as cell-based, HepG2 2.2.15.
For series [2], the system named is Hepatitis B virus. Nature of the series: Antiviral activity against HBV infected in human HepG2.2.15 cells assessed as inhibition of hepatitis B surface antigen secretion by ELISA. It is filed as functional, organism-based. The settings on record: HepG2 2.2.15. For orientation: In an ELISA, binding on a coated surface is turned into a signal by an enzyme label.

Series [3] is described as follows: Selectivity index, ratio of CC50 for human HepG2.2.15 cells to IC50 for HBV infected in human HepG2.2.15 cells assessed as inhibition of hepatitis B surface antigen secretion. It is filed as functional.
Series [4] deals with Hepatitis B virus. Nature of the series: Antiviral activity against HBV infected in human HepG2.2.15 cells assessed as inhibition of hepatitis B e antigen secretion by ELISA. It is filed as functional, organism-based. The settings on record: HepG2 2.2.15.
Series [5] is described as follows: Selectivity index, ratio of CC50 for human HepG2.2.15 cells to IC50 for HBV infected in human HepG2.2.15 cells assessed as inhibition of hepatitis B e antigen secretion. It is filed as functional.
For series [6], the system named is Hepatitis B virus. Description: Antiviral activity against HBV infected in human HepG2.2.15 cells assessed as inhibition of DNA replication. It counts as functional, organism-based. As to conditions: HepG2 2.2.15.
Series [7] is described as follows: Selectivity index, ratio of CC50 for human HepG2.2.15 cells to IC50 for HBV infected in human HepG2.2.15 cells assessed as inhibition of DNA replication. It counts as functional.
A short description of series [8]: Octanol-water partition coefficient, log P of the compound at 30 degC by HPLC analysis. It is filed as physicochemical. In short, it runs like this: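 Shake-flask method: solutes equilibrated between octanol and water. Compound concentration in the octanol phase determined by HPLC. LogP determined at 30 °C.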

SMILES strings stand for the structures.

The term CC50 denotes the concentration giving 50% cytotoxicity. A word on the IC50: it is the concentration needed to halve the response being measured. `C=C1CC[C@@H]2[C@](C)(COC(C)=O)[C@H](O)CC[C@@]2(C)[C@@H]1C/C=C1\C=COC1=O` gave a CC50 in series [1] of 334 µM. Moreover, the IC50 with Hepatitis B virus [2] came out at 280 µM; in the series with Hepatitis B virus [4] it was 289 µM; with Hepatitis B virus [6] it was 44.1 µM. The “Ratio CC50/IC50” value in series [3] is given as 1.2; in series [5], 1.1; in series [7] it was 7.6.
Take `C=C1CC[C@@H]2[C@](C)(COC(=O)c3ccccc3C(=O)O)[C@H](O)CC[C@@]2(C)[C@@H]1C/C=C1\C=COC1=O`: the CC50 in series [1] came to 450 µM. The IC50 with Hepatitis B virus [2] was determined as 1320 µM; in the series on Hepatitis B virus [4], 293 µM; with Hepatitis B virus [6], 39.4 µM. For the same compound, the “Ratio CC50/IC50” value in series [5] was 1.5; in series [7] it was 11.4.
Consider `C=C1CC[C@@H]2[C@](C)(COC(=O)/C=C/c3ccccc3)[C@H](O)CC[C@@]2(C)[C@@H]1/C=C/C1=CCOC1=O`, for which it took 183 µM to reach half-maximal cytotoxicity in series [1] (CC50). Also, the IC50 with Hepatitis B virus [2] was determined as 18 µM; in the series on Hepatitis B virus [4], 28.9 µM; in the series with Hepatitis B virus [6], 14.6 µM. In addition, the “Ratio CC50/IC50” value in series [3] was 10.2; in series [5] it was 6.3; in series [7], 15.5.
The term logP denotes the decadic logarithm of the partition coefficient of the neutral form, usually between octanol and water. For `C=C1CC[C@@H]2[C@](C)(COC(=O)/C=C/c3cc(OC)c(OC)c(OC)c3)[C@H](O)CC[C@@]2(C)[C@@H]1/C=C/C1=CCOC1=O`, the CC50 in series [1] was over 1710 µM. The concentration for half-maximal inhibition (IC50) in the series on Hepatitis B virus [4] stood at 201 µM; with Hepatitis B virus [6], 10.3 µM. For the same compound, the “Ratio CC50/IC50” value in series [5] is over 8.5; in series [7], over 165.1. The logP in series [8] (read-out: logP) came out at 1.78.
Regarding `C=C1CC[C@@H]2[C@](C)(CO)[C@H](O)CC[C@@]2(C)[C@@H]1/C=C/C1=CC(CO)(CO)OC1=O`, the CC50 in series [1] is 954 µM. Further, the IC50 in the series with Hepatitis B virus [2] is 74 µM; in the series on Hepatitis B virus [4] it was 860 µM; with Hepatitis B virus [6] it was 154 µM. For the same compound, the “Ratio CC50/IC50” value in series [3] was determined as 13; in series [5] it was 1.1; in series [7], 6.2.
Take `C=C1CC[C@@H]2[C@](C)(CO)[C@H](OC(=O)c3cccs3)CC[C@@]2(C)[C@@H]1C/C=C1\C=COC1=O`: in series [1], the CC50 was 257 µM. The IC50 in the series with Hepatitis B virus [2] is 41 µM; with Hepatitis B virus [4] it was over 2200 µM; in the series with Hepatitis B virus [6] it was 8.1 µM. Besides, the “Ratio CC50/IC50” value is reported as 6.2 in series [3] and 31.8 in series [7].
Consider `C[C@]1(CO)[C@H]2CC[C@@]3(CO3)[C@@H](/C=C/C3=CCOC3=O)[C@]2(C)CC[C@H]1O`, for which the CC50 in series [1] turned out to be 1840 µM. The IC50 amounted to 1290 µM in the series with Hepatitis B virus [2] and 78 µM with Hepatitis B virus [6]. For the same compound, the “Ratio CC50/IC50” value in series [3] is recorded as 1.4; in series [7], 23.6.
`C=C1CC[C@@H]2[C@](C)(CO)[C@H](OC(C)=O)CC[C@@]2(C)[C@@H]1C/C=C1\C=COC1=O` displayed a CC50 in series [1] of 872 µM. Also, the IC50 in the series on Hepatitis B virus [2] is 318 µM; with Hepatitis B virus [4], 241 µM; in the series on Hepatitis B virus [6] it was 44.4 µM. For the same compound, the “Ratio CC50/IC50” value in series [3] is recorded as 2.7; in series [5], 3.6; in series [7], 19.6.
Regarding `C=C1CC[C@@H]2[C@](C)(CO)[C@H](OC(=O)c3cccnc3)CC[C@@]2(C)[C@@H]1C/C=C1\C=COC1=O`, it took 337 µM to reach half-maximal cytotoxicity in series [1] (CC50). In addition, the half-inhibitory concentration (IC50) came out at 261 µM with Hepatitis B virus [2], 714 µM with Hepatitis B virus [4] and 38.4 µM with Hepatitis B virus [6]. The “Ratio CC50/IC50” value in series [3] is reported as 1.3; in series [7] it was 8.8.
`C=C1CC[C@@H]2[C@](C)(COC(=O)c3cccs3)[C@H](O)CC[C@@]2(C)[C@@H]1C/C=C1\C=COC1=O` registered a CC50 in series [1] of 2470 µM. Moreover, the IC50 with Hepatitis B virus [2] worked out at 121 µM; in the series on Hepatitis B virus [4], 19.7 µM; with Hepatitis B virus [6] it was 23.5 µM. Moreover, the results for the “Ratio CC50/IC50” value in series [3], in series [5] and in series [7] were 20.3, 125 and 104.9, respectively.
In series [1], `C=C1CC[C@@H]2[C@](C)(CO)[C@H](O)CC[C@@]2(C)[C@@H]1C/C=C1/C(=O)OC[C@H]1O` [ANDROGRAPHOLIDE] returned a CC50 of 198 µM. The IC50 in the series with Hepatitis B virus [6] was found to be 54.1 µM. Moreover, the “Ratio CC50/IC50” value in series [7] amounted to 3.7. In series [8] (read-out: logP), the logP was found to be 0.52.
Take `C=C1CC[C@@H]2[C@](C)(COC(=O)c3cccs3)[C@H](O)CC[C@@]2(C)[C@@H]1/C=C/C1=CCOC1=O`: half-maximal cytotoxicity in series [1] (CC50) was put at 557 µM. Moreover, the IC50 with Hepatitis B virus [2] was found to be 162 µM; in the series on Hepatitis B virus [4], 29.2 µM; in the series on Hepatitis B virus [6], 22.1 µM. For the same compound, the “Ratio CC50/IC50” value in series [3] amounted to 3.4; in series [5], 19.1; in series [7], 25.2.
Take `C=C1CC[C@@H]2[C@](C)(COC(=O)c3cccnc3)[C@H](O)CC[C@@]2(C)[C@@H]1/C=C/C1=CCOC1=O`: the CC50 in series [1] was found to be 113 µM. For the same compound, the half-inhibitory concentration (IC50) in the series with Hepatitis B virus [2] turned out to be 40 µM; with Hepatitis B virus [4], 63.5 µM; with Hepatitis B virus [6], 22.1 µM. The “Ratio CC50/IC50” value in series [3] came to 2.8; in series [5], 1.8; in series [7] it was 5.1.
In series [1], `C[C@H](Cn1cnc2c(N)ncnc21)OCP(=O)(O)O` [TENOFOVIR ANHYDROUS] had a CC50 of over 1720 µM. For the same compound, the IC50 in the series with Hepatitis B virus [2] came out at 1390 µM; in the series on Hepatitis B virus [6] it was 0.71 µM. For the same compound, the “Ratio CC50/IC50” value was over 1.2 in series [3], over 1.4 in series [5] and over 2417.3 in series [7].
As for `C=C1CC[C@H]2[C@@](C)(CCC(=O)[C@@]2(C)C=O)[C@@H]1C/C=C1\C=COC1=O`, it took 964 µM to reach half-maximal cytotoxicity in series [1] (CC50). Besides, the values for the IC50 in the series on Hepatitis B virus [2] and with Hepatitis B virus [6] were 518 µM and 169 µM, respectively. Further, the “Ratio CC50/IC50” value in series [3] was determined as 1.9; in series [7], 5.7.
Consider `C=C1CC[C@@H]2[C@](C)(COC(=O)c3ccco3)[C@H](O)CC[C@@]2(C)[C@@H]1/C=C/C1=CCOC1=O`, for which, in series [1], half-maximal cytotoxicity (CC50) was put at 92 µM. In addition, the half-inhibitory concentration (IC50) in the series with Hepatitis B virus [2] is 19.2 µM; in the series on Hepatitis B virus [4], 77.5 µM; in the series on Hepatitis B virus [6] it was 9.3 µM. For the same compound, the entries for the “Ratio CC50/IC50” value in series [3], in series [5] and in series [7] were 4.6, 1.2 and 9.9, respectively.
Regarding `C=C1CC[C@@H]2[C@](C)(CO)[C@H](O)CC[C@@]2(C)[C@@H]1/C=C/C1=CCOC1=O`, in series [1], half-maximal cytotoxicity (CC50) was put at 197 µM. Further, the IC50 in the series with Hepatitis B virus [6] was 22.6 µM. Further, in series [7], the “Ratio CC50/IC50” value is reported as 8.7. The compound also gave a logP in series [8] of 1.44.
In series [1], `C=C1CC[C@@H]2[C@](C)(COC(=O)c3cccs3)[C@H](OC(=O)c3cccs3)CC[C@@]2(C)[C@@H]1/C=C/C1=CCOC1=O` displayed a CC50 of over 1540 µM. Besides, the values for the IC50 in the series with Hepatitis B virus [2], with Hepatitis B virus [4] and with Hepatitis B virus [6] were 1450 µM, 822 µM and 185 µM, respectively. Besides, the “Ratio CC50/IC50” value in series [3] is listed as over 1; in series [5], over 1.8; in series [7], over 8.3.
Take `C=C1CC[C@@H]2[C@](C)(COC(C)=O)[C@H](OC(C)=O)CC[C@@]2(C)[C@@H]1C/C=C1\C=COC1=O`: the half-maximal cytotoxic concentration (CC50) in series [1] was found to be 297 µM. Also, the IC50 with Hepatitis B virus [2] was found to be 251 µM; in the series with Hepatitis B virus [4], 260 µM; in the series with Hepatitis B virus [6], 39.6 µM. Further, the “Ratio CC50/IC50” value in series [3] is 1.2; in series [5], 1.1; in series [7], 7.6.
